Active and inactive are the calls of the source. The calls are words filed in the database; no cut-off is given here.
Key:
[1] = target: T1, Glucocorticoid receptor (Homo sapiens) (UniProt P04150); assay: Antagonist activity at glucocorticoid receptor expressed in human PC3 cells assessed as reduction in dexamethasone-induced receptor transactivation at 1 uM by luciferase reporter gene assay; format: functional, cell-based; conditions: PC-3
T1 sequence (whole entry): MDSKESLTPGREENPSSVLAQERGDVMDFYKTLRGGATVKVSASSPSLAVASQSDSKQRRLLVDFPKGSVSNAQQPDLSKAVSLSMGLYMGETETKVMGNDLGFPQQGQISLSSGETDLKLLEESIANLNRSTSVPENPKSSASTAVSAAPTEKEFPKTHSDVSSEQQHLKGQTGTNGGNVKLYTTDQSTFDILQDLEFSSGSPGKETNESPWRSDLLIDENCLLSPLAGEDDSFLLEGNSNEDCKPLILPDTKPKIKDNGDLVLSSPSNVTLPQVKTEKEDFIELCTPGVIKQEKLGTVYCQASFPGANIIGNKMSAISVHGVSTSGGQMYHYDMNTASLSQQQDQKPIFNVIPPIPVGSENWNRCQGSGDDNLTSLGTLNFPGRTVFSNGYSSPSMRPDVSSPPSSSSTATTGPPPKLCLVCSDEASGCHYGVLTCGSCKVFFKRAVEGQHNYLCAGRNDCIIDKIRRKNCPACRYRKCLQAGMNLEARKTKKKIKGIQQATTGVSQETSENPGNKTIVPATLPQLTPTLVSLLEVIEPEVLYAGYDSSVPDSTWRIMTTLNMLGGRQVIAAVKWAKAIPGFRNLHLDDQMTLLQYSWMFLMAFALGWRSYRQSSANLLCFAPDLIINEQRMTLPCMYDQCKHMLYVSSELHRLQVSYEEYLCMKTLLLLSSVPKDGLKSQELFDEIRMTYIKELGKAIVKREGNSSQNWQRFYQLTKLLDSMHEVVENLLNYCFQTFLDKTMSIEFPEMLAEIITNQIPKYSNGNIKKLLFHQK
Procedure, shortened: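 PC-3 cells express GR endogenously and were transfected only with the MMTV-luc reporter. Compound tested at 1 μM, alone or against transactivation induced by 10 nM dexamethasone. Read-out was luciferase reporter activity.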

[2] = system: CWR22R; assay: Cytotoxicity against human 22Rv1 cells incubated for 72 hrs by MTT assay; format: functional, cell-based; conditions: 22Rv1, 72 h
Procedure, shortened: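 MTT assay run across a panel of prostate cancer cell lines.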

[3] = target: T2, Androgen receptor (Homo sapiens) (UniProt P10275); assay: Antagonist activity at androgen receptor in human PC3 cells assessed as increase in Maspin promoter activity at 2.5 uM by luciferase reporter gene assay; format: functional, cell-based; conditions: PC-3
T2 sequence (whole entry): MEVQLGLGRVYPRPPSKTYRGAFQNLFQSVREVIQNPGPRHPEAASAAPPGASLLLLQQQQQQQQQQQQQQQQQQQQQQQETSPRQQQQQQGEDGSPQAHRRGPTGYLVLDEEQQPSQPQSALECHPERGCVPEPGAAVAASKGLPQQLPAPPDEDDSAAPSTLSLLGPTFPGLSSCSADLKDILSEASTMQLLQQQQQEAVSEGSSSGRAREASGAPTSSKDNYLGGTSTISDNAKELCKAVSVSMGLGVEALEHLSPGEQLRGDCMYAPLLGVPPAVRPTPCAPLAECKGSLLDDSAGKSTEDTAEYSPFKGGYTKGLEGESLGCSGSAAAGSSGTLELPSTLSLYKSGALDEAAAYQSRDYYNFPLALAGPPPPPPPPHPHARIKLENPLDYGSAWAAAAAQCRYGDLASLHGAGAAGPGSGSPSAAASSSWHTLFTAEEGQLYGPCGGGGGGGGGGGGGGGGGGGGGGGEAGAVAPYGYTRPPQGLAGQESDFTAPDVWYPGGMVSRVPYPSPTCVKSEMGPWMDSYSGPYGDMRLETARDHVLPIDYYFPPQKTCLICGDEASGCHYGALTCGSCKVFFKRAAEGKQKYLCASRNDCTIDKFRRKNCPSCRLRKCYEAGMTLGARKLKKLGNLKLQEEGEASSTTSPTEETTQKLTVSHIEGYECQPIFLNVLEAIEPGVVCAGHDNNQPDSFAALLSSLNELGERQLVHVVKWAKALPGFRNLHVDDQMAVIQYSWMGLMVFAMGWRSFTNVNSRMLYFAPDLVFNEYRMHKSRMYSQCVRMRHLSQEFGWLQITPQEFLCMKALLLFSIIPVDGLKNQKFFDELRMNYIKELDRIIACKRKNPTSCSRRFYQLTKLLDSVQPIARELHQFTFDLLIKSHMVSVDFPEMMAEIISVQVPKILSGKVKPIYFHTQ
Procedure, shortened: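 PC-3 cells were transfected with maspin-luc, with or without cotransfected AR. Cells were exposed to DMSO vehicle or compound at 2.5 and 5 μM. Luciferase activity was measured in triplicate.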

[4] = target: T2, Androgen receptor (Homo sapiens); assay: Antagonist activity at androgen receptor in human LNCaP cells assessed as reduction in DHT-induced PSA expression incubated for 24 hrs by RT-PCR
[5] = system: PC-3; assay: Agonist activity at androgen receptor T887A mutant expressed in human PC3 cells assessed as stimulation of receptor transactivation at 0.1 to 1 uM by luciferase reporter gene assay; format: functional, cell-based
Procedure, shortened: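 Full-length wild-type or mutant AR plasmid transiently transfected into PC-3 cells with MMTV-luc and Renilla luciferase reporters. Cells treated with DMSO vehicle or compound at 0.1 and 1 μM, alone or with 0.1 nM DHT. Luciferase read as relative luciferase units. Run in triplicate.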

Q: For Cc1coc2c1C(=O)C(=O)c1c-2ccc2c1CCCC2(C)C [TANSHINONE IIA], which Activity [1] is on record?
A: inactive

Q: And the IC50 [2]?
A: 6.7 µM

Q: And the Activity [3]?
A: Active

Q: What about the Activity [4] of the same molecule?
A: Dose-dependent effect

Q: And the Activity [5]?
A: inactive

— ChEMBL document CHEMBL2163220 (J Med Chem, 2012)
